# In ChEMBL document CHEMBL3259660, “Haloemodin as novel antibacterial agent inhibiting DNA gyrase and bacterial topoisomerase I” (J Med Chem, 2014):
# Active and inactive are the calls of the source. The rule behind the calls is not given here.
# Tests used:
# [1] = test system: Staphylococcus epidermidis; assay: Antibacterial activity against methicillin-resistant Staphylococcus epidermidis assessed as growth inhibition by agar dilution assay; format: functional
# Procedure, shortened: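 CLSI agar dilution MIC against aerobic and anaerobic strains. Test compounds were dissolved in DMSO and reference antibiotics in sterile water. MIC was taken as the lowest concentration showing no bacterial growth. Each MIC was determined at least twice on separate days, and the higher value was reported. E. coli PQ 37 was cultured in LA medium.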
# [2] = test system: Staphylococcus aureus; assay: In vivo antibacterial activity against Staphylococcus aureus in New zealand rabbit keratitis model assessed as suppression of conjuctival congestion, conjuctival chemosis, infiltration, operative ulcer area and depth at 4.3 mg/ml administered topically every 4 hrs for four doses every day for 10 days starting 24 hrs post-infection by slit lamp biomicroscopy; format: functional, organism-based
# Procedure, shortened: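 NZW rabbits (2.0−3.0 kg), anesthetized with iv sodium pentobarbital 30 mg/kg, given intracorneal S. aureus (about 7.5 × 10^6 CFU) from an overnight LB culture. Starting 24 h post-infection, 30 μL drops applied topically per eye every 4 h, four doses daily (8 a.m.–8 p.m.), for 10 days, masked. Test compound in PEG–water (1:1). Slit-lamp biomicroscopy before and after.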
# [3] = Binding affinity to supercoiled pHOT-1 DNA assessed as unwinding of DNA helix by measuring shift of negative to positive supercoiled pHOT-1 at 10 to 150 uM treated 15 mins prior to Escherichia coli topoisomerase 1 addition for 30 mins by agarose gel electrophoresis
# [4] = test system: Escherichia coli; assay: Inhibition of Escherichia coli DNA gyrase-mediated double-stranded catenated kinetoplast DNA decatenation at 90 uM after 30 mins by agarose gel electrophoresis in presence of ATP
# Procedure, shortened: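 kDNA decatenation: 200 ng catenated kDNA with 1 U S. aureus gyrase, E. coli gyrase or human Topo IIα in assay buffer with ATP, 37 °C for 30 min. Stopped with universal stop solution, resolved on 1% agarose, ethidium bromide stained, UV imaging.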
structure (smiles),measurement,setting,value
Cc1cc(O)c2c(c1)C(=O)c1c(I)c(O)c(I)c(O)c1C2=O,MIC,[1],4 mg/L
same,inhibition,[2],Active
same,Activity,[3],inactive
same,inhibition,[4],Active
